Measurements from ChEMBL document CHEMBL1687824, “Overexpression of patA and patB, which encode ABC transporters, is associated with fluoroquinolone resistance in clinical isolates of Streptococcus pneumoniae” (2011).

Columns and labels:
Streptococcus pneumoniae [1] = experiment: Antibacterial activity against dye-resistant Streptococcus pneumoniae M46 DR overexpressing patA, patB by standardized agar doubling dilution method in presence of 20 ug/ml reserpine efflux pump inhibitor; format: functional
Method in brief: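 MICs were determined by BSAC agar doubling dilution in the presence of reserpine at 20 μg/ml. Strains were grown in BHI broth for 24 h at 37°C in 5% CO2, with R6 as control. Synergy was defined as an MIC drop of ≥2 dilutions with the inhibitor.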

Streptococcus pneumoniae [2] = experiment: Antibacterial activity against dye-resistant Streptococcus pneumoniae M55 DR overexpressing patA, patB by standardized agar doubling dilution method in presence of 50 uM sodium orthovanadate efflux pump inhibitor; format: functional
Method in brief: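 MIC by agar doubling dilution following BSAC guidelines. Strains grown in brain heart infusion broth 24 h at 37°C in 5% CO2. Where an efflux pump inhibitor applies, MIC redetermined with reserpine at 20 μg/ml or sodium orthovanadate at 50 μM. Synergy taken as a fall in MIC of ≥2 dilutions with inhibitor present. Dye resistance defined relative to R6 (both dyes ≥2 dilutions higher).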

Streptococcus pneumoniae [3] = experiment: Antibacterial activity against wild-type Streptococcus pneumoniae R6 by standardized agar doubling dilution method

Work on CC[n+]1c(-c2ccccc2)c2cc(N)ccc2c2ccc(N)cc21.[Br-] [HOMIDIUM BROMIDE] yielded an MIC (Streptococcus pneumoniae [1]) of 0.5 µg/mL, an MIC (Streptococcus pneumoniae [2]) of 1 µg/mL and an MIC (Streptococcus pneumoniae [3]) of 1 µg/mL.
